# HSP90 refold inh: inhibitors of HSP90 luciferase refolding in rabbit reticulocyte lysate; luciferase refolding luminescence, 3 h; inhibition, % at 5.6 µM; 290,000 tested, 0.91% active; AID 1789;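 active = inhibition above the screen-wide mean plus 3 SD, computed separately per campaign, cut at about 16% in these data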;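 note: 0% = DMSO wells and 100% = 60 µM geldanamycin wells; inhibitors lower the luminescence because luciferase stays unfolded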
# STAT3 act-1: increases IL-6 driven STAT3 reporter signal; U3A cells, IL-6 STAT3-luciferase reporter, luminescence; 100% = signal with IL-6 EC80 alone; activation (% of control), % at 5.6 µM; 190,000 tested, 0.91% active; AID 871;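 active = activation above the screen-wide mean of compound activation plus 3 SD, cut at about 130% in these data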;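 note: 0% = background luminescence of wells with medium and substrate only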
#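 Test system: Human STAT1-deficient U3A cells with stable STAT3-luciferase reporter | Also added: Interleukin-6, 33 ng/mL | Timing: Compound pre-incubation 1 h before IL-6, then 6 h stimulation at 37 °C | Technique: Luciferase reporter luminescence | Read-out: Percent of IL-6-only median luminescence | Benchmarks: IL-6-only wells as 100% reference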
# STAT3 inh: reduces IL-6 driven STAT3 reporter signal; inhibition, % at 5.5 µM; AID 862; 190,000 tested, 0.89% active; U3A cells, IL-6 STAT3-luciferase reporter, luminescence; host cell line lacks STAT1;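 active = inhibition above the mean inhibition across all screened compounds plus 3 SD, cut at about 44% in these data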;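 note: 0% = DMSO only wells and 100% = 100 µM nifuroxazide control wells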
# STAT1 inh: reduces IFN-gamma driven STAT1 reporter signal | inhibition, % at 5.5 µM | AID 920 | NIH 3T3 STAT1-luciferase reporter, luminescence | 200,000 tested, 0.35% active;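 active = inhibition above a set limit, the mean inhibition across all tested compounds plus 3 SD, cut at about 34% in these data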;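 note: 0% = IFN-gamma with DMSO and 100% = IFN-gamma with 300 µM nifuroxazide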
# STAT3 act-2: confirmation of STAT3 signaling activators | shares compounds with STAT3 act-1 | U3A STAT3-luciferase reporter, IL-6 potentiation, luminescence; U3A cells lack STAT1; 100 means same as IL-6 alone | potentiation (% of control), % at 5.7 µM | 1,200 tested, 64% active;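 active = percent activation of the STAT3 luciferase reporter above a set limit taken from the earlier primary screen, cut at about 130% in these data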;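 note: 0% = background signal of medium plus substrate and 100% = median of IL-6 with DMSO wells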
# NFkB act STAT3ct: counter-screen for STAT3 activators: NF-kappaB activation. shares compounds with STAT3 act-1. activation (% of control), % at 5.7 µM. human cells, NF-kappaB reporter activation. 1,200 tested, 11% active. AID 1309; in the data active = activation above about 120%;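 note: reporter induced by TNF-alpha stimulation; 100% = median of stimulated DMSO wells and 0% = no signal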
# STAT1 act STAT3c: counter-screen for STAT3 activators: STAT1 activation. shares compounds with STAT3 act-1. NIH 3T3 STAT1-luciferase reporter, IFN-gamma, luminescence. activation (% of control), % at 5.7 µM. 1,200 tested, 13% active. AID 1318;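 active = activation above the solvent-only control well mean plus 3 SD, set per screening run, cut at about 120% in these data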;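 note: 100% = IFN-gamma with DMSO median signal so 100% means no change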
# An asterisk follows results filed as active; x = no result shown. Rows were chosen to be rich in hits. Some 2% of all compounds tested hit in one or more screens of this group.
SMILES,HSP90 refold inh,STAT3 act-1,STAT3 inh,STAT1 inh,STAT3 act-2,NFkB act STAT3ct,STAT1 act STAT3c
CSc1ccccc1NC(=O)C1CC(c2ccccc2O)=NO1 (configuration not stated),-4,137*,-42,-4,115,111,99
CCOC(=O)c1cnn(-c2ncnc3sc(CC)cc23)c1N,3,144*,-49,-2,147*,111,111
Oc1ccc(Cl)cc1-c1cc(-c2ccccc2)n[nH]1,2,148*,-52,-12,142*,114,125*
c1ccc(-c2ccccc2OCCOCCN2CCc3ccccc3C2)cc1,-2,138*,-29,21,127,107,89
CCCc1cc(C(=O)Nc2cc(OC)c(Cl)cc2OC)no1,-2,166*,-74,2,162*,103,103
CCOC(=O)N1CCN(C(=O)c2ccc3nc4ccsc4c(=O)n3c2)CC1,-5,137*,-45,-3,134*,100,100
O=C(NC1CCCCC1)C1CCN(C(=O)c2ccccc2Cl)CC1,-1,x,x,x,x,x,x
Cc1cc(Cl)cc2sc(NC(=O)c3ccco3)nc12,0,x,x,x,x,x,x
CC1CN(S(=O)(=O)c2ccc(C(=O)Nc3nc(-c4cc5ccccc5o4)cs3)cc2)CC(C)O1 (configuration not stated),-1,100,0,8,x,x,x
CC(/C=N/NC(=O)c1n[nH]c2c1CCC2)=C\c1ccccc1,1,127,-32,-24,x,x,x
CN(C)c1ccc(C(=O)N/N=C/c2ccccn2)cc1,4,x,x,x,x,x,x
Clc1ccc(SCCOCCN2CCc3ccccc3C2)cc1,-8,137*,-28,5,123,108,97
COc1ccccc1C1CC(c2cccs2)=NN1C(=O)CCC(=O)O (configuration not stated),-5,x,x,x,x,x,x
CN(Cc1cc(=O)[nH]c2ccccc12)C(=O)c1ccccc1,-4,136*,-36,-5,121,104,111
Cc1cc(C)c2oc(-c3ccc(C)c(NC(=S)NC(=O)/C=C/c4ccco4)c3)nc2c1,4,151*,-44,6,146*,109,103
c1ccc(C2=Nc3ccccc3SC2c2nc3ccccc3[nH]2)cc1 (configuration not stated),3,158*,-60,-31,147*,130*,152*
CC(C)NC(=O)c1cc2c(-c3ccc(Cl)cc3)nn(C)c2s1,4,158*,-58,6,150*,109,105
Nc1nc(/C=C/c2cccnc2)nc(-c2ccccc2O)n1,2,84,22,14,x,x,x
COC(=O)C(NC=O)C(O)(Cc1ccccc1)C(F)(F)F (configuration not stated),-6,158*,-63,2,152*,106,101
O=C(C1=C[C@@H](c2coc3ccccc3c2=O)C[C@@H](OCCCCO)O1)N1CCN(Cc2ccccc2)CC1,11,x,x,-1,x,x,x
O=C(OCc1nc2ccccc2s1)C1CCN(S(=O)(=O)c2cccs2)CC1,1,144*,-46,-27,140*,123*,131*
CC(C(=O)N1CCc2ccccc21)N1CCc2ccccc2C1 (configuration not stated),4,146*,-47,6,119,103,102
Oc1ccccc1/C=C/c1noc(-c2ccccc2O)n1,-5,142*,-40,-23,169*,101,102
CCCNC(=O)c1ccc(COc2ccc(Cl)cc2)o1,9,x,x,x,x,x,x
Cc1ccc(-n2c(=S)[nH]c3sc4c(c3c2=O)CCC4)cc1,-2,137*,-37,-2,116,110,105
SMILES,HSP90 refold inh,STAT3 act-1,STAT3 inh,STAT1 inh,STAT3 act-2,NFkB act STAT3ct,STAT1 act STAT3c
COC(=O)c1c(C)[nH]c(C(=O)CN2CCOCC2)c1C,1,139*,-40,10,138*,108,99
CCOc1cc2c(cc1OC)C(NC(=O)c1ccco1)CC2=O (configuration not stated),-4,x,x,x,x,x,x
COc1ccc(OC)c(CC(NC(C)=O)C(=O)NC2CCN(S(=O)(=O)c3ccc(NC(C)=O)cc3)CC2)c1 (configuration not stated),-2,x,x,x,x,x,x
Oc1ccc(/C=N/Nc2ccc(C(F)(F)F)cn2)cc1,-1,87,19,-76,x,x,x
Cc1cccc(C)c1NC(=O)CN1C(=O)COc2ccccc21,7,x,x,x,x,x,x
N#C/C(=C\c1ccc(-c2ccc(C(=O)O)cc2)o1)C(=O)Nc1ccc(F)cc1,-3,x,x,x,x,x,x
Cc1ccnc(NC(=O)Nc2ccc(F)cc2)c1,-1,97,7,-63,x,x,x
Cn1c(=O)c2c(ncn2CC(=O)OCC(=O)c2ccc(F)c(F)c2)n(C)c1=O,-2,x,x,x,x,x,x
Cc1ccc(S(=O)(=O)N(C)C)cc1[N+](=O)[O-],-2,x,x,x,x,x,x
CCCN(CCC)C(=O)Cn1c2ccccc2c2nc(=O)cc(C)n21,-3,165*,-65,16,161*,105,90
O=C(c1cc(F)c(F)cc1Cl)N1CCN(c2ncccn2)CC1,12,x,x,x,x,x,x
O=C(Cc1c[nH]c2ccccc12)OCC(=O)c1ccccc1,-4,136*,-36,-3,132,104,93
CCCC/C(O)=C1\C(=O)CC(C)(C)CC1=NCCCCCC(=O)O,-1,98,4,1,x,x,x
COc1ccc(C(=O)NN(C)c2nc(C(F)(F)F)nc3ccccc23)cc1,-2,156*,-62,-5,131,165*,101
Fc1ccccc1C1c2[nH]c3ccccc3c2CCN1CCCn1cccn1 (configuration not stated),-1,144*,-44,-7,133,102,93
COc1ccc(CC(=O)Nc2cccc(-c3nnc(-c4ccc(C)cc4)o3)c2)cc1OC,-1,90,18,-5,x,x,x
CN(C)/C=C(\C#N)C(=O)Nc1ccc(O)cc1F,0,91,15,3,x,x,x
CC(=O)Nc1cccc(N/C=C(\C=O)c2nc3ccccc3o2)c1,0,171*,-74,-10,176*,115,112
Cn1nc(-c2ccc(Cl)cc2)c2cc(C(=O)NCCCN3CCCC3)sc21,-1,166*,-67,3,155*,108,98
Cc1cc(C)c2oc(-c3ccc(C)c(NC(=S)NC(=O)c4cccs4)c3)nc2c1,1,165*,-81,-8,147*,107,106
O=C(NNC(=S)NC(=O)c1ccccc1[N+](=O)[O-])c1ccccc1O,2,95,8,2,x,x,x
COc1cc(OC)c(NC(=O)N2CCOCC2)cc1Cl,-2,x,x,x,x,x,x
O=C(Nc1cc(C(F)(F)F)ccc1N1CCOCC1)C1Cc2ccccc2CN1C(=O)c1ccco1 (configuration not stated),6,139*,-44,-3,130,104,92
Cc1c(OCC(=O)N[C@@H](Cc2ccccc2)C(=O)O)ccc2c1oc(=O)c1ccccc12,-7,x,x,x,x,x,x
CCCCCC(=O)NNC1=NCC(Cc2cccc(Cl)c2)S1 (configuration not stated),2,102,8,3,x,x,x
Cc1cc(=O)oc2c(C)c(OCC(=O)Nc3cccnc3)ccc12,1,x,x,x,x,x,x

# Screens: PubChem, The Scripps Research Institute Molecular Screening Center
